# Results: ChEMBL document CHEMBL4376884, “Toward a Rational Design of Polyamine-Based Zinc-Chelating Agents for Cancer Therapies” (J Med Chem, 2020)
# The source made the active and inactive calls. No cut-off for these calls is given here.
# Key:
# [1] = species: Homo sapiens; assay: Induction of apoptosis in human UPN2 cells assessed as increase in caspase-3/7 activation at 10 uM incubated for 48 hrs by luminometric caspase-glo 3/7 assay; assay type: functional, cell-based
# How it was run: (§1)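 Cells in RPMI or DMEM with 10% heat-inactivated FBS and penicillin/streptomycin, 37 °C, 5% CO2, treated with 10 µM compound for 48 h. Caspase-3 and caspase-7 activity read by luminescent Caspase-Glo 3/7 assay, reported as fold induction over untreated cells; mean ± SD of three independent experiments, each in triplicate.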
# [2] = tested on: PC-3; assay: Induction of apoptosis in human PC3 cells assessed as necrotic cells at 10 uM incubated for 72 hrs by annexin V-FITC and propidium iodide staining based flow cytometry analysis (reference value: 0.30 %); assay type: functional
# [3] = tested on: PC-3; assay: Induction of apoptosis in human PC3 cells assessed as necrotic cells at 10 uM incubated for 24 hrs by annexin V-FITC and propidium iodide staining based flow cytometry analysis (reference value: 0.30 %); assay type: functional
# [4] = tested on: LN-229; assay: Induction of cellular senescence in human LN229 cells assessed as larger volume of cell at 10 uM incubated for 24 hrs by phase contrast microscopy; assay type: functional, cell-based
# How it was run: (§2)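 LN229 and PC3 cells, 12×10^4 per well in 6-well plates, treated with 10 µM compound for 24 h. Senescence-associated β-gal staining: fixed in 2% formaldehyde/0.2% glutaraldehyde for 10 min at RT, stained with 1 mg/mL X-gal at 37 °C for 24 h without CO2. Blue cells counted in at least 10 fields at 10x and given as percent of total; four independent experiments. Morphology viewed by phase contrast at ×100.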
# [5] = tested on: PC-3; assay: Cell cycle arrest in human PC3 cells assessed as cell accumulation at sub-G1 phase at 10 uM incubated for 48 hrs by propidium iodide staining based flow cytometry analysis relative to control; assay type: functional
# [6] = tested on: LN-229; assay: Induction of cellular senescence in human LN229 cells assessed as wider cells at 10 uM incubated for 24 hrs by phase contrast microscopy; assay type: functional, cell-based; how it was run: as §2
# [7] = tested on: Z-138; assay: Antiproliferative activity against human Z138 cells assessed as reduction in cell viability at 10 uM incubated for 48 hrs by cell titer-glo assay; assay type: functional, cell-based
# How it was run: (§3)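 Cells plated and treated 24 h later with 10 µM compound for 48 h; viable cells quantified by CellTiter-Glo ATP luminescence. Expressed as percentage of viable cells relative to untreated; mean ± SD of three independent experiments, each in triplicate.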
# [8] = species: Homo sapiens; assay: Antiproliferative activity against human SP53 cells assessed as reduction in cell viability at 10 uM incubated for 48 hrs by cell titer-glo assay; assay type: functional, cell-based; how it was run: as §3
# [9] = tested on: Fibroblast; assay: Cytotoxicity against human Fibroblast assessed as reduction in cell viability incubated for 48 hrs by cell titer-glo assay; assay type: cell-based
# How it was run: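 Dose-response: cells plated, treated 24 h later for 48 h, then ATP measured by CellTiter-Glo luminescence. IC50 given as mean ± SD from three independent experiments, each in triplicate. Fibroblasts came from individuals. Cells were kept in RPMI or DMEM with 10% heat-inactivated FBS and penicillin/streptomycin at 37 °C, 5% CO2.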
# [10] = tested on: PC-3; assay: Cell cycle arrest in human PC3 cells assessed as cell accumulation at S phase at 10 uM incubated for 24 hrs by propidium iodide staining based flow cytometry analysis relative to control; assay type: functional
# [11] = tested on: PC-3; assay: Induction of cell morphological changes in human PC3 cells assessed as cell rounding at 10 uM incubated for 24 to 48 hrs by phase contrast microscopy; assay type: functional, cell-based
# How it was run: (§4)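 LN229 and PC3 cells exposed to 10 µM compound for the indicated time-points, then imaged live by phase-contrast microscopy for morphology.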
# [12] = tested on: LN-229; assay: Induction of cell morphological changes in human LN229 cells assessed as cell rounding at 10 uM incubated for 24 to 48 hrs by phase contrast microscopy; assay type: functional, cell-based; how it was run: as §4
# [13] = tested on: Z-138; assay: Induction of apoptosis in human Z138 cells assessed as increase in caspase-3/7 activation at 10 uM incubated for 48 hrs by luminometric caspase-glo 3/7 assay; assay type: functional, cell-based; how it was run: as §1
# [14] = tested on: U-87 MG; assay: Cell cycle arrest in human U87MG cells assessed as decrease in cell accumulation at G2 phase at 10 uM incubated for 24 hrs by propidium iodide staining based flow cytometry analysis; assay type: functional; conditions: U-87MG ATCC
# [15] = tested on: LN-229; assay: Cell cycle arrest in human LN229 cells assessed as cell accumulation at G2/M phase at 10 uM incubated for 24 hrs by propidium iodide staining based flow cytometry analysis relative to control; assay type: functional
# [16] = tested on: Granta-519; assay: Antiproliferative activity against human GRANTA-519 cells assessed as reduction in cell viability at 10 uM incubated for 48 hrs by cell titer-glo assay; assay type: functional, cell-based; how it was run: as §3
# [17] = tested on: PC-3; assay: Induction of apoptosis in human PC3 cells at 10 uM incubated for 24 to 48 hrs by annexin V-FITC and propidium iodide staining based flow cytometric analysis; assay type: functional, cell-based
# [18] = tested on: LN-229; assay: Induction of apoptosis in human LN229 cells at 10 uM incubated for 24 to 48 hrs by annexin V-FITC and propidium iodide staining based flow cytometric analysis; assay type: functional, cell-based
# [19] = tested on: LN-229; assay: Induction of cell morphological changes in human LN229 cells assessed as loss of cell adherence at 10 uM incubated for 24 to 48 hrs by phase contrast microscopy; assay type: functional, cell-based; how it was run: as §4
# [20] = tested on: PC-3; assay: Induction of cellular senescence in human PC3 cells assessed as larger volume of cell at 10 uM incubated for 24 hrs by phase contrast microscopy; assay type: functional, cell-based; how it was run: as §2
# [21] = tested on: PC-3; assay: Induction of cellular senescence in human PC3 cells assessed as increase in beta-gal-positive cells at 10 uM incubated for 24 hrs by X-Gal staining based microscopic assay relative to control; assay type: functional; how it was run: as §2
# [22] = tested on: PC-3; assay: Induction of apoptosis in human PC3 cells assessed as early apoptotic cells at 10 uM incubated for 24 hrs by annexin V-FITC and propidium iodide staining based flow cytometry analysis (reference value: 0.24 %); assay type: functional
# [23] = tested on: DNA; assay: Induction of DNA damage in human Z138 cells assessed as gammaH2AX phosphorylation at Ser139 residue at 10 uM incubated for 4 hrs by Flow cytometry analysis; assay type: cell-based
# How it was run: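 Z-138 and LN229 cells treated 4 h with 10 µM compound or 1 µM doxorubicin. Fixed in 3.7% formaldehyde on ice, permeabilized with 0.2% Triton X, stained with rabbit anti-pS139 H2A.X (1:400) and Alexa 555 secondary, then analysed by flow cytometry. Fold γH2AX fluorescence versus untreated; mean ± SD of three experiments.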
# [24] = tested on: LN-229; assay: Induction of cellular senescence in human LN229 cells assessed as flattened cells at 10 uM incubated for 24 hrs by phase contrast microscopy; assay type: functional, cell-based; how it was run: as §2
# [25] = species: Homo sapiens; assay: Induction of apoptosis in human SP53 cells assessed as increase in caspase-3/7 activation at 10 uM incubated for 48 hrs by luminometric caspase-glo 3/7 assay; assay type: functional, cell-based; how it was run: as §1
# [26] = tested on: PC-3; assay: Cell cycle arrest in human PC3 cells assessed as cell accumulation at S phase at 10 uM incubated for 48 hrs by propidium iodide staining based flow cytometry analysis relative to control; assay type: functional
# [27] = tested on: LN-229; assay: Inhibition of colony formation in human LN229 cells at 10 uM incubated for 4 hrs by crystal violet staining based colony counting method; assay type: functional, cell-based
# How it was run: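 LN229 and PC3 cells treated for 4 h with compound (10 µM) or with etoposide (30 µM positive control), washed, trypsinized and replated at 3000 cells per 60-mm plate. Colonies grown 7–10 days, fixed and stained with 0.5% crystal violet in 70% ethanol, and counted. Reported as percent of control; four independent experiments, each in duplicate.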
# [28] = tested on: JeKo-1; assay: Antiproliferative activity against human JeKo1 cells assessed as reduction in cell viability at 10 uM incubated for 48 hrs by cell titer-glo assay; assay type: functional, cell-based; how it was run: as §3
Compound,Activity [1],Activity [2] [%],Activity [3] [%],Activity [4],Activity [5] [%],Activity [6],Activity [7],Activity [8],IC50 [9] [µM],Activity [10] [%],Activity [11],Activity [12],Activity [13],Activity [14],Activity [15] [%],Activity [16],Activity [17],Activity [18],Activity [19],Activity [20],also measured
c1ccc(CNCCN(CCNCc2ccccn2)Cc2ccc3ccccc3c2)nc1,Active,2.32,1.53,Active,4.8,Active,Active,Active,29.7,8.9,Active,Active,Active,Active,22.1,Active,Active,Active,Active,Active,Activity [21]: 50%; Activity [22]: 0.63%; Activity [23]: inactive; Activity [24]: Active; Activity [25]: Active; Activity [26]: 7.7%; inhibition [27]: inactive; Activity [28]: Active
CN(CCNCc1ccccn1)CCNCc1ccccn1,Active,3.5,1.78,Active,19.6,Active,Active,Active,20.5,9.2,Active,Active,Active,Active,22.1,Active,Active,Active,Active,Active,Activity [21]: Active; Activity [22]: 0.8%; Activity [23]: inactive; Activity [24]: Active; Activity [25]: Active; Activity [26]: 7.2%; inhibition [27]: inactive; Activity [28]: Active
